Here are results for six compounds from ChEMBL document CHEMBL1139935, “Discovery of novel indazole-linked triazoles as antifungal agents” (2007).

One assay relates to Cryptococcus neoformans. The experiment in a line: Antifungal activity against Cryptococcus neoformans ATCC 24065 by broth microdilution assay. Background: Dilution methods test growth across graded concentrations, often in twofold steps.
A further assay deals with Pichia kudriavzevii. The experiment in a line: Antifungal activity against Candida krusei ATCC 6528 by broth microdilution assay. The format is functional.
For assay [1], the system named is HepG2. The assay can be described thus: Cytotoxicity against human HepG2 cells at 50 uM by neutral red uptake assay. It is filed as functional.
In assay [2] the test system is Candida albicans. The experiment in a line: Antifungal activity against Candida albicans ATCC 36082 by broth microdilution assay. It is filed as functional.
The next assay concerns Aspergillus fumigatus. The assay can be described thus: Antifungal activity against Aspergillus fumigatus ATCC 16424 by broth microdilution assay. The format is functional.
In a further assay the test system is Candida tropicalis. The assay can be described thus: Antifungal activity against Candida tropicalis ATCC 750 by broth microdilution assay. The format is functional.
Another assay concerns Clavispora lusitaniae. The assay can be described thus: Antifungal activity against Candida lusitaniae ATCC 42720 by broth microdilution assay. The format is functional.
The test system of a further assay is Aspergillus terreus. The experiment in a line: Antifungal activity against Aspergillus terreus ATCC 28301 by broth microdilution assay. It is filed as functional.
In the next assay the test system is Candida parapsilosis. The assay can be described thus: Antifungal activity against Candida parapsilosis ATCC 21019 by broth microdilution assay. The format is functional. The following applies: Lodderomyces parapsilosis.
The subject of the next assay is Aspergillus niger. The assay can be described thus: Antifungal activity against Aspergillus niger ATCC 9042 by broth microdilution assay. The format is functional.
In another assay the test system is Nakaseomyces glabratus. The assay can be described thus: Antifungal activity against Candida glabrata ATCC 34138 by broth microdilution assay. The format is functional.
The subject of the next assay is Aspergillus flavus. The assay can be described thus: Antifungal activity against Aspergillus flavus ATCC MYA-1004 by broth microdilution assay. The format is functional.
The subject of assay [3] is HepG2. The assay can be described thus: Cytotoxicity against human HepG2 cells by neutral red uptake assay. It is filed as functional. The essentials:
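Human hepatoma HepG2 cells; neutral red uptake read-out following a previously described protocol; the value is the CC50 (concentration giving half-maximal cytotoxicity); ketoconazole served as reference agent.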

The subject of assay [4] is Candida albicans. The assay can be described thus: Antifungal activity against systemic Candida albicans ATCC 36082 infection model in ICR mouse assessed as survival at 20 mg/kg, po. The format is functional. The essentials: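 C. albicans ATCC 36082 given systemically, about 5 × 10⁵ cells per animal. Oral dosing at 20 mg/kg once daily started 2 h post-infection and continued for 7 consecutive days. Read-out was mean survival days, compared against an untreated infected control group.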

Values after ≈ are worked out from the molar mass of the structure shown.

Broadly, the MIC80 is the lowest concentration that inhibits either 80% of growth or 80% of the strains tested, depending on the study. Read a low MIC80 as higher susceptibility. One may read the inhibition as the change of the read-out against control, counted positive when it falls. Higher therefore signals a strong effect. For `Cc1nn([C@H](C)[C@](O)(Cn2cncn2)c2ccc(F)cc2F)c2cccc(F)c12`, the MIC80 with Cryptococcus neoformans was 0.125 µg/mL (≈ 0.311 µM); against Pichia kudriavzevii, 1 µg/mL (≈ 2.49 µM); against Candida albicans [2], at most 0.015 µg/mL; with Aspergillus fumigatus, 16 µg/mL (≈ 39.9 µM); in the assay on Candida tropicalis it was 1 µg/mL (≈ 2.49 µM); against Clavispora lusitaniae, 0.125 µg/mL (≈ 0.311 µM). The MIC80 was over 16 µg/mL in the assay with Aspergillus terreus; 0.25 µg/mL (≈ 0.623 µM) against Candida parapsilosis; over 16 µg/mL in the assay on Aspergillus niger; 8 µg/mL (≈ 19.9 µM) against Nakaseomyces glabratus; over 16 µg/mL in the assay on Aspergillus flavus. The same compound showed an inhibition at 50 µM in the assay on HepG2 [1] of 8.1%.

The term CC50 denotes the concentration at which the toxic effect on the cells reaches its halfway point. A lower CC50 goes with harm at low concentration. Take `C[C@@H](n1cc2cc(Br)ccc2n1)[C@](O)(Cn1cncn1)c1ccc(F)cc1F`: the CC50 with HepG2 [3] was determined as 141 µM. Further, the MIC80 in the assay with Cryptococcus neoformans was at most 0.015 µg/mL; in the assay on Pichia kudriavzevii, 0.125 µg/mL (≈ 0.279 µM); against Candida albicans [2], at most 0.015 µg/mL; in the assay on Aspergillus fumigatus, 0.25 µg/mL (≈ 0.558 µM); against Candida tropicalis, at most 0.015 µg/mL; against Clavispora lusitaniae, at most 0.015 µg/mL. The MIC80 with Aspergillus terreus was 0.5 µg/mL (≈ 1.12 µM); with Candida parapsilosis, at most 0.015 µg/mL; with Aspergillus niger it was 1 µg/mL (≈ 2.23 µM); against Nakaseomyces glabratus, 2 µg/mL (≈ 4.46 µM); with Aspergillus flavus, 0.5 µg/mL (≈ 1.12 µM). Also, the Survival in the assay with Candida albicans [4] turned out to be 13.5 days.

In the case of `Cc1nn([C@H](C)[C@](O)(Cn2cncn2)c2ccc(F)cc2F)c2ccc(C(F)(F)F)cc12`, the MIC80 in the assay on Cryptococcus neoformans is 1 µg/mL (≈ 2.22 µM); in the assay with Pichia kudriavzevii, 4 µg/mL (≈ 8.86 µM); in the assay on Candida albicans [2] it was at most 0.015 µg/mL; in the assay on Aspergillus fumigatus, over 16 µg/mL; with Candida tropicalis it was over 8 µg/mL; with Clavispora lusitaniae it was 0.25 µg/mL (≈ 0.554 µM). Further, the MIC80 in the assay with Aspergillus terreus was over 16 µg/mL; against Candida parapsilosis, 1 µg/mL (≈ 2.22 µM); against Aspergillus niger, over 16 µg/mL; against Nakaseomyces glabratus it was 8 µg/mL (≈ 17.7 µM); against Aspergillus flavus, over 16 µg/mL. Also, in the assay with HepG2 [1], the inhibition at 50 µM is 2.9%.

In the assay with HepG2 [3], `C[C@@H](n1ncc2ccccc21)[C@](O)(Cn1cncn1)c1ccc(F)cc1F` yielded a CC50 of 599 µM. Besides, the MIC80 in the assay on Cryptococcus neoformans is 0.063 µg/mL (≈ 0.171 µM); in the assay with Pichia kudriavzevii, 0.5 µg/mL (≈ 1.35 µM); with Candida albicans [2], at most 0.015 µg/mL; against Aspergillus fumigatus, 2 µg/mL (≈ 5.41 µM); in the assay on Candida tropicalis it was 0.125 µg/mL (≈ 0.338 µM); in the assay with Clavispora lusitaniae it was 0.063 µg/mL (≈ 0.171 µM). In addition, the MIC80 in the assay with Aspergillus terreus was found to be 2 µg/mL (≈ 5.41 µM); against Candida parapsilosis, 0.063 µg/mL (≈ 0.171 µM); against Aspergillus niger, 4 µg/mL (≈ 10.8 µM); with Nakaseomyces glabratus, 2 µg/mL (≈ 5.41 µM); in the assay with Aspergillus flavus, 1 µg/mL (≈ 2.71 µM). In addition, the Survival with Candida albicans [4] came to 7.2 days.

Regarding `C[C@@H](n1ncc2cc([N+](=O)[O-])ccc21)[C@](O)(Cn1cncn1)c1ccc(F)cc1F`, the MIC80 was 0.063 µg/mL (≈ 0.152 µM) in the assay with Cryptococcus neoformans; 0.25 µg/mL (≈ 0.603 µM) against Pichia kudriavzevii; at most 0.015 µg/mL in the assay on Candida albicans [2]; 1 µg/mL (≈ 2.41 µM) against Aspergillus fumigatus; 0.031 µg/mL (≈ 0.0748 µM) in the assay on Candida tropicalis; at most 0.015 µg/mL against Clavispora lusitaniae. Besides, the MIC80 with Aspergillus terreus turned out to be 2 µg/mL (≈ 4.83 µM); against Candida parapsilosis, 0.031 µg/mL (≈ 0.0748 µM); in the assay on Aspergillus niger, 2 µg/mL (≈ 4.83 µM); in the assay on Nakaseomyces glabratus it was 4 µg/mL (≈ 9.65 µM); with Aspergillus flavus it was 1 µg/mL (≈ 2.41 µM). Further, the Survival in the assay with Candida albicans [4] came to 12.4 days.

For the compound `CC(=O)N1CCN(c2ccc(OCC3COC(Cn4ccnc4)(c4ccc(Cl)cc4Cl)O3)cc2)CC1` (centres undefined) [KETOCONAZOLE], in the assay with HepG2 [3], the 50% cytotoxic concentration (CC50) is 51 µM. In the assay with Nakaseomyces glabratus, this compound returned an MIC80 of 4 µg/mL (≈ 7.53 µM).
